# Results collected from several papers.
# Compare with care: the assays were run in different laboratories.
# Read-out: enzyme activity
# Action: inhibitor
# PIK3CA: Phosphatidylinositol 4,5-bisphosphate 3-kinase catalytic subunit alpha isoform (PIK3CA, Homo sapiens, UniProt P42336)
# KDR: Vascular endothelial growth factor receptor 2 (KDR, Homo sapiens, UniProt P35968)
# PIK3CB: Phosphatidylinositol 4,5-bisphosphate 3-kinase catalytic subunit beta isoform (PIK3CB, Homo sapiens, UniProt P42338)
SMILES,target,test,IC50
O=C1C(=Nc2ccc(Cl)cc2)c2ccccc2N1Cc1cccc(Cl)c1,PIK3CA,ADP detection,322 nM
COc1ccc(-c2cc(=O)c3cccc(Nc4ncc5cc(C(=O)N(C)C)n(C6CCCC6)c5n4)c3o2)cc1,PIK3CA,radiometric,> 10000 nM
COc1ccc(-c2cc(=O)c3c(O)cc(O[C@@H]4O[C@H](CO[C@@H]5O[C@@H](C)[C@H](O)[C@@H](O)[C@H]5O)[C@@H](O)[C@H](O)[C@H]4O)cc3o2)cc1O,KDR,TR-FRET,32700 nM
COc1ccc(-c2oc3cc(Nc4ncc5cc(C(=O)N(C)C)n(C6CCCC6)c5n4)ccc3c(=O)c2F)cc1,PIK3CA,radiometric,> 10000 nM
CC(C)C[C@H](NC(=O)[C@@H](NC(=O)N[C@@H](Cc1ccccc1)C(=O)O)[C@@H]1CCN=C(N)N1)C(=O)N[C@H](C=O)Cc1ccccc1,"Cathepsin G (CTSG, Homo sapiens, UniProt P08311)",,4190 nM
CN(C)C(=O)c1cc2cnc(Nc3ccc(-c4cccc5c(=O)cc(N6CCOCC6)oc45)c(F)c3)nc2n1C1CCCC1,PIK3CA,radiometric,182 nM
O=[N+]([O-])c1ccc(O)c(C=NNc2ccc(Cl)cc2)c1,KDR,ATP luminescence,21200 nM
COc1ccc(-c2cc(=O)c3ccc(Nc4ncc5cc(C(=O)N(C)C)n(C6CCCC6)c5n4)cc3o2)cc1,PIK3CA,radiometric,> 10000 nM
C[C@@H]1O[C@@H](O[C@H]2[C@H](Oc3cc(O)c4c(=O)cc(-c5ccc(O)cc5)oc4c3)O[C@H](CO)[C@@H](O)[C@@H]2O)[C@H](O)[C@H](O)[C@H]1O,KDR,TR-FRET,> 40000 nM
O=C(Nc1nnc(-c2ccc3c(c2)OCCO3)o1)c1ccc(C(=O)c2ccccc2)cc1,PIK3CA,ADP detection,470 nM
CC(=O)OC[C@H]1O[C@@H]([S-])[C@H](OC(C)=O)[C@@H](OC(C)=O)[C@@H]1OC(C)=O.CCP(CC)CC.[Au+],"Thioredoxin reductase 1, cytoplasmic (TXNRD1, Homo sapiens, UniProt Q16881)",absorbance,397 nM
CN(C)C(=O)c1cc2cnc(Nc3cc(C(=O)O)cc(-c4cccc5c(=O)cc(N6CCOCC6)oc45)c3)nc2n1C1CCCC1,PIK3CA,radiometric,1590 nM
O=[N+]([O-])c1cc(Br)c(O)c(C=NNc2ccc(Cl)cc2)c1,KDR,ATP luminescence,7700 nM
O=C1C(=Nc2ccc(Cl)cc2)c2ccccc2N1Cc1ccc([N+](=O)[O-])cc1,PIK3CB,ADP detection,7.73 nM
O=[N+]([O-])c1ccc(O)c(C=NNc2ccc(C(F)(F)F)cc2)c1,KDR,ATP luminescence,20700 nM
Cc1cccc(N=C2C(=O)N(Cc3cccc(Cl)c3)c3ccccc32)c1,PIK3CB,ADP detection,33.9 nM
CN(C)C(=O)c1cc2cnc(Nc3cncc(-c4ccc5c(=O)cc(N6CCOCC6)oc5c4)c3)nc2n1C1CCCC1,PIK3CA,radiometric,260 nM
Cc1ccc(CN2C(=O)C(=Nc3c(C(C)C)cccc3C(C)C)c3ccccc32)cc1,PIK3CA,ADP detection,319 nM
O=[N+]([O-])c1cc(Br)c(O)c(C=NNc2ccc(Br)cc2)c1,KDR,ATP luminescence,7070 nM
O=C(CCc1ccc(Cl)cc1)N1C(=O)C(=Nc2ccc(Cl)cc2Br)c2ccccc21,PIK3CB,ADP detection,810 nM
O=C1/C(=C/c2ccc3ccccc3c2O)NC(=S)N1c1ccccc1,KDR,ELISA,235 nM
O=C1C(=Nc2ccccc2I)c2ccccc2N1Cc1ccc(Br)cc1,PIK3CA,ADP detection,298 nM
O=[N+]([O-])c1cc(I)c(O)c(C=NNc2ccc(Cl)cc2)c1,KDR,ATP luminescence,7830 nM
Cc1cccc(N=C2C(=O)N(Cc3ccccc3)c3ccccc32)c1,PIK3CA,ADP detection,8.64 nM
CN(C)C(=O)c1cc2cnc(Nc3ccc(-c4cccc5c(=O)cc(N6CCOCC6)oc45)cn3)nc2n1C1CCCC1,PIK3CA,radiometric,> 10000 nM
Cc1ccc(CN2C(=O)C(=Nc3cccc(Cl)c3)c3ccccc32)cc1,PIK3CA,ADP detection,27.6 nM
CN(C)C(=O)c1cc2cnc(Nc3ccc(-c4cccc5c(=O)cc(N6CCNCC6)oc45)cc3)nc2n1C1CCCC1,PIK3CA,radiometric,> 10000 nM
